Experimental data published in ChEMBL document CHEMBL4340532, “Design, synthesis, and biological evaluation of novel 2'-deoxy-2'-fluoro-2'-C-methyl 8-azanebularine derivatives as potent anti-HBV agents” (Bioorg Med Chem Lett, 2019).

Tests used:
Hepatitis B virus [1] = assay: Antiviral activity against Hepatitis B virus infected in human HepG2.2.15 cells assessed as inhibition of HBeAg secretion at 20 uM supplemented with fresh medium containing compound every 3 days for 6 days and measured on day 9 by ELISA relative to control; format: functional
In short: (§1)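 HepG2.2.15 cells were exposed to compound for up to 9 days. The initial screen used 20 µM for 9 days, with lamivudine (20 µM) as positive control. Follow-up used 10, 20 or 40 µM sampled at days 3, 6 and 9. HBsAg and HBeAg were quantified in culture supernatant by ELISA and compared with a no-drug control. Results are mean ± SD of three experiments.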

Hepatitis B virus [2] = assay: (§2) Antiviral activity against lamivudine-resistant Hepatitis B virus harboring L180M/M204V mutant infected in human HepG2.2.15 cells assessed as inhibition of extracellular HBV DNA replication at 10 uM supplemented with fresh medium containing compound every 3 days for 6 days measured post-last dose by FQ-PCR analysis relative to control; format: functional
In short: (§3)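 Lamivudine-resistant cell line transfected with the L180M/M204V mutant, exposed to 10, 20 or 40 µM for 3, 6 or 9 days. Intracellular and extracellular HBV DNA levels measured.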

Hepatitis B virus [3] = assay: Antiviral activity against Hepatitis B virus infected in human HepG2.2.15 cells assessed as inhibition of extracellular HBV DNA replication at 20 uM measured on day 3 by FQ-PCR analysis relative to control; format: functional; details: HepG2.2.15, 72 h
In short: (§4)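 HepG2.2.15 cultures were treated at 10, 20 or 40 µM for 3, 6 and 9 days. Both intracellular and extracellular HBV DNA levels were then determined and compared with untreated cells.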

Hepatitis B virus [4] = assay: Antiviral activity against Hepatitis B virus infected in human HepG2.2.15 cells assessed as inhibition of HBsAg secretion at 20 uM supplemented with fresh medium containing compound every 3 days for 6 days and measured on day 9 by ELISA relative to control; format: functional; in short: as §1
Hepatitis B virus [5] = assay: Antiviral activity against Hepatitis B virus infected in human HepG2.2.15 cells assessed as inhibition of extracellular HBV DNA replication at 40 uM supplemented with fresh medium containing compound every 3 days for 9 days measured post-last dose by FQ-PCR analysis relative to control; format: functional; in short: as §4
[6] = Cytotoxicity against human HepG2 cells after 3 days by MTT assay; format: cell-based
In short: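 HepG2 cells were exposed to compound for 3 or 9 days and viability was read by MTT assay. CC50 is the concentration causing 50% cytotoxicity. Results are mean ± SD of three experiments.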

Hepatitis B virus [7] = assay: Antiviral activity against lamivudine-resistant Hepatitis B virus harboring L180M/M204V mutant infected in human HepG2.2.15 cells assessed as inhibition of intracellular HBV DNA replication at 20 uM measured on day 3 by FQ-PCR analysis relative to control; format: functional; details: HepG2.2.15, 72 h; in short: as §3
Hepatitis B virus [8] = assay: (§5) Antiviral activity against Hepatitis B virus infected in human HepG2.2.15 cells assessed as inhibition of intracellular HBV DNA replication at 40 uM supplemented with fresh medium containing compound every 3 days for 9 days measured post-last dose by FQ-PCR analysis relative to control; format: functional; in short: as §4
Hepatitis B virus [9] = assay: Antiviral activity against Hepatitis B virus infected in human HepG2.2.15 cells assessed as inhibition of extracellular HBV DNA replication at 20 uM supplemented with fresh medium containing compound every 3 days for 6 days measured post-last dose by FQ-PCR analysis relative to control; format: functional; in short: as §4
Hepatitis B virus [10] = assay: Antiviral activity against Hepatitis B virus infected in human HepG2.2.15 cells assessed as inhibition of extracellular HBV DNA replication at 10 uM supplemented with fresh medium containing compound every 3 days for 9 days measured post-last dose by FQ-PCR analysis relative to control; format: functional; in short: as §4
Hepatitis B virus [11] = assay: as §2, with “intracellular” for “extracellular”, “20” for “10”, “9” for “6”; format: functional; in short: as §3
Hepatitis B virus [12] = assay: as §2, with “intracellular” for “extracellular”, “9” for “6”; format: functional; in short: as §3
Hepatitis B virus [13] = assay: Antiviral activity against lamivudine-resistant Hepatitis B virus harboring L180M/M204V mutant infected in human HepG2.2.15 cells assessed as inhibition of intracellular HBV DNA replication at 40 uM measured on day 3 by FQ-PCR analysis relative to control; format: functional; details: HepG2.2.15, 72 h; in short: as §3
Hepatitis B virus [14] = assay: Antiviral activity against Hepatitis B virus infected in human HepG2.2.15 cells assessed as inhibition of intracellular HBV DNA replication at 40 uM supplemented with fresh medium containing compound every 3 days for 6 days measured post-last dose by FQ-PCR analysis relative to control; format: functional
In short: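 HepG2.2.15 cells exposed to 10, 20 or 40 µM for 3, 6 or 9 days; intracellular and extracellular HBV DNA levels measured.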

Hepatitis B virus [15] = assay: Antiviral activity against Hepatitis B virus infected in human HepG2.2.15 cells assessed as inhibition of intracellular HBV DNA replication at 10 uM measured on day 3 by FQ-PCR analysis relative to control; format: functional; details: HepG2.2.15, 72 h; in short: as §4
Hepatitis B virus [16] = assay: as §2, with “9” for “6”; format: functional; in short: as §3
Hepatitis B virus [17] = assay: as §2, with “40” for “10”, “9” for “6”; format: functional; in short: as §3
Hepatitis B virus [18] = assay: Antiviral activity against Hepatitis B virus infected in human HepG2.2.15 cells assessed as inhibition of intracellular HBV DNA replication at 20 uM measured on day 3 by FQ-PCR analysis relative to control; format: functional; details: HepG2.2.15, 72 h; in short: as §4
Hepatitis B virus [19] = assay: Antiviral activity against Hepatitis B virus infected in human HepG2.2.15 cells assessed as inhibition of extracellular HBV DNA replication at 40 uM measured on day 3 by FQ-PCR analysis relative to control; format: functional; details: HepG2.2.15, 72 h; in short: as §4
Hepatitis B virus [20] = assay: Antiviral activity against Hepatitis B virus infected in human HepG2.2.15 cells assessed as inhibition of extracellular HBV DNA replication at 40 uM supplemented with fresh medium containing compound every 3 days for 6 days measured post-last dose by FQ-PCR analysis relative to control; format: functional; in short: as §4
Hepatitis B virus [21] = assay: as §5, with “against lamivudine-resistant” for “against”, “virus harboring L180M/M204V mutant” for “virus”; format: functional; in short: as §3

## C[C@@]1(F)[C@H](O)[C@@H](CO)O[C@H]1n1nnc2c(Nc3ccc(Cl)cc3F)ncnc21
Hepatitis B virus [1]
  inhibition (INH): 31.6%
Hepatitis B virus [2]
  inhibition (INH): 27.4%
Hepatitis B virus [3]
  inhibition at 20 µM: 24.5%
Hepatitis B virus [4]
  inhibition (INH): 39.7%
Hepatitis B virus [5]
  inhibition (INH): 82.5%
[6]
  CC50 at 72 h: 409 µM
Hepatitis B virus [7]
  inhibition at 20 µM: 17.5%
Hepatitis B virus [8]
  inhibition (INH): 80.2%
Hepatitis B virus [9]
  inhibition (INH): 42.6%
Hepatitis B virus [10]
  inhibition (INH): 36.9%
Hepatitis B virus [11]
  inhibition (INH): 65.2%
Hepatitis B virus [12]
  inhibition (INH): 36.6%
Hepatitis B virus [13]
  inhibition at 40 µM: 31.3%
Hepatitis B virus [14]
  inhibition (INH): 65.2%
Hepatitis B virus [15]
  inhibition at 10 µM: 14%
Hepatitis B virus [16]
  inhibition (INH): 32.1%
Hepatitis B virus [17]
  inhibition (INH): 83.6%
Hepatitis B virus [18]
  inhibition at 20 µM: 28.1%
Hepatitis B virus [19]
  inhibition at 40 µM: 34.7%
Hepatitis B virus [20]
  inhibition (INH): 68.9%
Hepatitis B virus [21]
  inhibition (INH): 76.4%
